This is a sample that favours compounds with a hit; in the whole collection about 6.8% have one here.
AI-2 QS modul = modulates the Vibrio harveyi AI-2 quorum sensing system. activity change, % at 7.5 µM. actives 0.4% (n = 300,000). Vibrio harveyi JMH597 AI-2 luminescence/OD600 ratio, 9 h; stronger effect = lower value; strain lacks LuxN and CqsS sensors; 0 = neutral-control median; in the data active = activity change below about -75%, passing the limit was not always enough; inconclusive = no clear call, values can overlap the other calls;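 also: luminescence divided by OD600 gain over 9 h not by final OD600 alone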
ALR H2O2 inh = blocks human ALR sulfhydryl oxidase activity. P55789. purified ALR, DTT oxidation, H2O2 HRP-luminol luminescence. inhibition, % (test concentration not listed). actives 3.8% (n = 290,000). AID 485317;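 active = mean replicate inhibition above about 79%, with every replicate also reaching it, limit read from the data; inconclusive = only one of the two criteria met; inactive = mean below limit and not every replicate reaching it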
Target sequence (P55789 whole entry, looked up): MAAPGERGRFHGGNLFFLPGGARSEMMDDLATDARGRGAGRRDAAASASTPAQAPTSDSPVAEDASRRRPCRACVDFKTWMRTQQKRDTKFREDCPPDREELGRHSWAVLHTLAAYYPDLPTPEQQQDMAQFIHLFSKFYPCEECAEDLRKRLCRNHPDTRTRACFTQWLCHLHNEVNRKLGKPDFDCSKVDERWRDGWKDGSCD
HSF1 inh = HSF1 inhibition. NIH3T3-HGL HSE-luciferase, MG132-induced, luminescence 8 h; stronger effect = lower value. activity change, negative = inhibition, % at 7.5 µM (by protocol). actives 0.77% (n = 300,000);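 active = more than half of replicate wells show activity change below -50%, luminescence cut by over half; inconclusive = some wells, but at most half, below -50%; inactive = no replicate well below -50%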;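 also: luciferase reports HSF-1 transcriptional activity via heat shock element; 0% = median of DMSO wells and -100% = zero luminescence signal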
PHOSPHO1 inh = blocks human PHOSPHO1 phosphatase activity. Q8TCT1. recombinant PHOSPHO1, absorbance phosphatase assay. inhibition, % at 13.3 µM. actives 1.1% (n = 290,000); in the data active = inhibition above about 60%
Target sequence (Q8TCT1 whole entry, looked up): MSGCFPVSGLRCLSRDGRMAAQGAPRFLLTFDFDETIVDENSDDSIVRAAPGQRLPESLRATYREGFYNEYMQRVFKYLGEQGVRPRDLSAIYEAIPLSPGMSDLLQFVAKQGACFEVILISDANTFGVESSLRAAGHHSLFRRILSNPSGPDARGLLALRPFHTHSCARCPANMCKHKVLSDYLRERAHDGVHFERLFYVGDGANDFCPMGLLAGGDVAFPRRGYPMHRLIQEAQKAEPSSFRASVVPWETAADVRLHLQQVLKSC
HSF-1 act = increases HSF-1 driven luciferase reporter signal; AID 504408; actives 1.7% (n = 300,000); activation, % at 9 µM; NIH3T3-HGL HSF-1 luciferase reporter, MG132, 8 h; 100% = twice DMSO control signal;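 active = mean replicate activation of at least 50% with a set share of replicates each reaching 50%; inconclusive = only one of those two conditions met; inactive = mean below 50% and too few replicates reaching it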;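 also: 0% = median of the neutral control wells and 100% = twice that signal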
core dimer inh = HCV core protein dimerization inhibition | TR-FRET GST/Flag-core106 dimerization, 1536-well | inhibition, % at 5 µM | actives 0.33% (n = 300,000) | AID 1899;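 active = inhibition above the mean of all tested compounds plus 3 SD, set per screening campaign, cut at about 45% in these data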
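assay system = GST-tagged and Flag-tagged HCV core protein residues 1-106 | controls = unlabelled core106 and no-GST-core106 wells | incubation = compound-protein-antibody incubation 4 h at 22.5 °C | probe or stimulus = Eu donor and XL665 acceptor anti-tag antibodies | read-out = % inhibition based on acceptor/donor emission ratio | signal = TR-FRET 671 and 617 nm emission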
Numbers without * were called inactive; u = inconclusive; x = no result shown.

SMILES	AI-2 QS modul	ALR H2O2 inh	HSF1 inh	PHOSPHO1 inh	HSF-1 act	core dimer inh
Cc1ccc(CN2CCC(n3nccc3NC(=O)c3ccccc3C)CC2)o1	24	4	14	6	39	-8
Cc1ccc(/C=C2\C(=N)N3N=C(CC(=O)N4CCCCC4)SC3=NC2=O)cc1	16	11	-3	12	-1	4
C(#Cc1ccccc1)C[N+]1(CC#Cc2ccccc2)CCCCC1	7	-3	-10	20	-13	-9
CC(C)(C)NC(=O)C(c1ccncc1)N(Cc1ccc(F)cc1)C(=O)c1ccc(-c2ccccc2)[nH]1 (stereo unspecified)	9	0	90	-14	87*	10
COc1ccc(OCc2cccc(C(=O)O)c2)cc1	29	-7	-90*	17	-91	-1
CNC(=S)NN(c1ccccc1)c1ccccc1	19	95*	-5	28	7	-3
Cc1nc(N2CCN(c3ccccc3)CC2)[nH]c(=O)c1C	24	97*	0	36	2	9
O=C1COc2ccc(C(=O)COC(=O)c3ccc(S(=O)(=O)C(F)F)cc3)cc2N1	-94*	-6	0	x	-5	-4
CN(C)S(=O)(=O)c1ccc(NC(=O)CCNC(=O)c2ccco2)cc1	11	15	-1	15	0	-5
Cc1c(NC(=O)c2ccc(Br)s2)c(=O)n(-c2ccccc2)n1C	12	-3	2	-8	7	2
CC(C)CC(NC(=O)CCC(=O)OCC(=O)[C@@]1(O)CCC2[C@@H]3CCC4=CC(=O)C=C[C@]4(C)C3[C@@H](O)C[C@@]21C)C(=O)O (stereo partly specified)	4	-10	-53*	18	-56	-13
C=C(C)C1CC=C(C)/C(=N/NC(=O)c2ccccc2[N+](=O)[O-])C1 (stereo unspecified)	21	-16	-7	16	-7	2
Cc1cc(=O)[nH]c(SCC(=O)N2CCCc3ccccc32)n1	-1	-32	1	9	7	-2
CCCCC(CC(O)COCCC)c1n[nH]c(=S)n1-c1ccccc1 (stereo unspecified)	22	20	1	-43	-2	5
Brc1ccc(OCCOc2cccc3cccnc23)cc1	17	1	30	-13	67*	4
Cc1cc(Br)ccc1NC(=O)CN(C)C(=O)Cn1c(=O)cnc2ccccc21	31	-2	-10	-12	0	-4
O=C(Nc1nc2cc3c(cc2s1)OCCO3)c1cccs1	0	5	-19	15	-11	-2
COC(=O)Cc1c(C)c2ccc(OC(=O)c3ccccc3)cc2oc1=O	33	98*	27	22	61*	9
COc1cccc(NS(=O)(=O)c2ccc(-n3cccn3)cc2)c1	10	-6	4	10	13	-9
CCOC(=O)c1c(NC(=O)OC)sc2c1CCC2	3	17	3	2	3	-5
O=C(Nc1nc2ccccc2[nH]1)c1ccc([N+](=O)[O-])cc1	4	0	29	6	61*	3
Cc1ccc(NC(=O)c2cccc(N3C(=O)C4C5C=CC(C5)C4C3=O)c2)cc1C (stereo unspecified)	4	-18	11	3	37	x
COCCNC(=S)N/N=C(\C)c1ccc(O)cc1	10	99*	5	-3	7	4
O=C1ON=C(c2ccc([N+](=O)[O-])cc2)/C1=C/c1ccccc1O	10	98*	-6	28	1	x
Cc1ccc(C(CNS(=O)(=O)c2ccc(F)cc2C)N2CCN(C)CC2)cc1 (stereo unspecified)	1	-1	-10	x	-4	-3
SMILES	AI-2 QS modul	ALR H2O2 inh	HSF1 inh	PHOSPHO1 inh	HSF-1 act	core dimer inh
CSC1=N/C(=C\c2ccc(C)o2)C(=O)S1	3	2	-7	92*	-6	-14
CCOC(=O)/C=C1\CN(C(C)c2ccccc2)S(=O)(=O)c2ccccc21 (stereo unspecified)	8	x	-4	-36	-4	-2
COc1cc(/C=C/C(=O)OCC(=O)Nc2ccc3c(c2)OCCO3)ccc1O	31	81*	0	-9	-6	1
O=C(CSc1ncccc1-c1nc2ccccc2[nH]1)N1CCCCC1	18	-10	x	89*	x	2
CC(=O)c1ccc(NC(=O)CCCN2C(=O)/C(=C/C(C)=C/c3ccccc3)SC2=S)cc1	20	x	37	-1	70*	18
N#Cc1cc(-c2ccccc2)oc1NC(=O)c1ccccc1	26	79*	-3	-26	8	4
Cc1cnc(NC(=O)C2CC(=O)N(c3cccc(Cl)c3)C2)s1 (stereo unspecified)	13	-9	46	58	77*	4
Cn1ccnc1SCC(=O)Nc1ccc2nc(SCC(=O)NC3CC3)sc2c1	16	98*	10	24	1	2
Cc1ccc(-c2nnc(SCC(=O)Nc3nccs3)n2N)cc1	14	66	-61*	-21	-64	0
Cc1ccc(Oc2ncccc2C(=O)NC2CCSC2=O)cc1 (stereo unspecified)	22	-10	-17	52	-11	0
CCCCn1c(N)c(N(CC(C)C)C(=O)CCCc2cccs2)c(=O)[nH]c1=O	5	-5	4	23	-3	-4
CCN(CC(=O)NCc1cccs1)C(=O)c1ccc(NS(=O)(=O)c2ccc(C(C)=O)cc2)cc1	38	x	-3	x	-6	-2
O=C(COC(=O)/C=C/c1ccc(C(F)(F)F)cc1)NCC1CCCCC1	15	-2	1	x	15	1
COc1ccc2c(c1)CCC1C2=NN(/C(C)=C\C(C)=O)C1c1ccc(F)cc1 (stereo unspecified)	23	-34	31	41	40	16
CN1C2CCC1CC(NC(=O)CSCc1ccc(Cl)cc1Cl)C2 (stereo unspecified)	29	98*	-5	-5	2	1
CSc1ccc(C(=O)C2CCCN(C(=O)CN3CCOC3=O)C2)cc1 (stereo unspecified)	12	-9	3	37	-7	x
COc1cccc(CN2CCN(CC(=O)NCCc3ccccc3)CC2)c1	31	-2	2	x	-9	-86
CCOC(=O)N1CCN(S(=O)(=O)c2ccc(C(=O)N(CCCN(C)C)c3nc4ccc(CC)cc4s3)cc2)CC1	14	-1	1	28	-1	-9
Cc1c(NC(=O)OC(C)C)sc(=S)n1C	-6	98*	3	22	12	0
O=S(=O)(c1ccc2c(c1)CCN2)N1CCOCC1	x	78*	x	x	x	x
O=C1CCCC/C1=N\Nc1ccc(C2CCCCC2)cc1	-28	98*	-56*	-8	-59	7
Cc1ccc(OC(=O)c2ccc3nc(C)sc3c2)cc1	22	-1	-62*	35	-67	23
COC(=O)[C@]1(C)N[C@H](c2ccc(-c3ccc(Cl)c(Cl)c3)c(OC)c2)[C@@H]2C(=O)N(C)C(=O)[C@@H]21	14	-3	1	x	3	-10
CN(C)c1ccc(C(=O)Nc2nnc(C3=COCCO3)o2)cc1	21	0	8	-17	34	-8

Source: PubChem (several laboratories)
